Reference: ChEMBL document CHEMBL2202988, “D-amino acid based protein arginine deiminase inhibitors: Synthesis, pharmacokinetics, and in cellulo efficacy” (ACS Med Chem Lett, 2012)
Activity calls are given as the source filed them. No cut-off for these calls is given here.

Columns and labels:
MDA-MB-231 [1] = assay: Induction of apoptosis in human MDA-MB-231 cells assessed as caspase-3 activity at 100 to 400 uM; type: functional, cell-based
Summary of the method: (§1)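 MDA-MB-231 cells given inhibitor at 100, 200 and 400 μM; caspase 3 activity measured 96 h after administration.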

Mus musculus [2] = assay: Toxicity in C57BL/6J mouse assessed as change in body weight at 5 to 150 mg/kg, po after 1 to 96 hrs; type: organism-based; parameters: route oral; settings: in vivo
Summary of the method: (§2)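 Oral dosing of mice (n = 10) at varying doses up to 150 mg/kg; percent change in body weight followed to 96 h, significance at P <0.05.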

MDA-MB-231 [3] = assay: Cytotoxicity against human MDA-MB-231 cells assessed as decrease in cell number at 400 uM after 96 hrs by trypan blue assay; type: functional, cell-based
Summary of the method: (§3)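 MDA-MB-231 breast cancer cells (PAD1-overexpressing) exposed to inhibitor at 100, 200 and 400 μM; percent viability and cell number read 96 h after addition.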

MDA-MB-231 [4] = assay: Cytotoxicity against human MDA-MB-231 cells assessed as cell viability at 400 uM after 96 hrs by trypan blue assay; type: functional, cell-based; summary of the method: as §3
Mus musculus [5] = assay: Toxicity in po dosed C57BL/6J mouse; type: organism-based; settings: in vivo
Summary of the method: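 Mice (n = 10 per group) were dosed per os at varying doses up to 150 mg/kg. Percent change in total body weight was tracked to 96 h, along with observable signs of toxicity. MTD was taken as the highest dose causing no weight loss or significant toxicity signs. Weight change was tested for significance (P < 0.05).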

MDA-MB-231 [6] = assay: Antiproliferative activity against human MDA-MB-231 cells assessed as Ki-67 level at 100 to 400 uM; type: functional, cell-based
Summary of the method: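 MDA-MB-231 triple-negative breast cancer cells (PAD1-overexpressing) exposed to inhibitor at 100, 200 and 400 μM; Ki-67 level taken as the proliferation read-out; tunicamycin at increasing amounts served as positive control for cell-cycle arrest.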

MDA-MB-231 [7] = assay: Cytotoxicity against human MDA-MB-231 cells assessed as decrease in cell viability at 200 to 400 uM after 96 hrs by trypan blue assay; type: functional, cell-based; summary of the method: as §3
[8] = Drug level in C57Bl/6 mouse serum at 2.5 mg/kg, iv after 2 hrs by LC-MS/MS analysis; type: ADME, organism-based; parameters: dose 2.5 mg/kg, route intravenous; settings: read-out: Drug uptake
Summary of the method: (§4)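 Mice dosed by iv (2.5 or 10 mg/kg) or ip (10 mg/kg) injection; serum/plasma drug levels measured over time up to 4 h, plotted as mean levels.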

Liver = assay: Half life in mouse liver microsomes; type: ADME, Microsome
Summary of the method: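 Stability assessed by incubation with murine hepatic microsomes; half-life derived from compound remaining over time.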

[9] = Drug level in C57Bl/6 mouse serum at 10 mg/kg, ip after 4 hrs by LC-MS/MS analysis; type: ADME, organism-based; parameters: dose 10 mg/kg, route intraperitoneal; settings: read-out: Drug uptake; summary of the method: as §4
MDA-MB-231 [10] = assay: Induction of apoptosis in human MDA-MB-231 cells assessed as increase in caspase-3 activity; type: functional, cell-based; summary of the method: as §1
[11] = Drug level in C57Bl/6 mouse serum at 2.5 mg/kg, iv after 4 hrs by LC-MS/MS analysis; type: ADME, organism-based; parameters: dose 2.5 mg/kg, route intravenous; settings: read-out: Drug uptake; summary of the method: as §4
Mus musculus [12] = assay: Drug metabolism in C57Bl/6 mouse at 10 mg/kg, ip measured within 4 hrs by LC-MS/MS analysis; type: ADME, organism-based; parameters: dose 10 mg/kg, route intraperitoneal; settings: in vivo; summary of the method: as §4
Mus musculus [13] = assay: Toxicity in C57BL/6J mouse assessed as loss in body weight at 100 to 150 mg/kg, po after 96 hrs; type: organism-based; parameters: dose 100-150 mg/kg, route oral; settings: in vivo; summary of the method: as §2
Mus musculus [14] = assay: Toxicity in C57BL/6J mouse assessed as hunching at 150 mg/kg, po after 1 to 4 hrs; type: organism-based; parameters: dose 150 mg/kg, route oral; settings: in vivo
Summary of the method: (§5)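 Mice dosed per os at graded levels up to 150 mg/kg; observable physiological signs (shaking, anxiety, hunching, heavy breathing, stool changes, diarrhea) recorded after treatment, with monitoring over the following days.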

Mus musculus [15] = assay: Toxicity in C57BL/6J mouse assessed as occurrence of diarrhea at 150 mg/kg, po after 2 to 3 days; type: organism-based; parameters: dose 150 mg/kg, route oral; settings: in vivo; summary of the method: as §5
Mus musculus [16] = assay: Drug metabolism in C57Bl/6 mouse at 10 mg/kg, iv measured within 2 hrs by LC-MS/MS analysis; type: ADME, organism-based; parameters: dose 10 mg/kg, route intravenous; settings: in vivo; summary of the method: as §4
Mus musculus [17] = assay: Toxicity in C57BL/6J mouse assessed as bloody stools at 150 mg/kg, po; type: organism-based; parameters: dose 150 mg/kg, route oral; settings: in vivo; summary of the method: as §5
Mus musculus [18] = assay: Toxicity in C57BL/6J mouse assessed as heavy breathing at 150 mg/kg, po after 1 to 4 hrs; type: organism-based; parameters: dose 150 mg/kg, route oral; settings: in vivo; summary of the method: as §5
Mus musculus [19] = assay: Toxicity in C57BL/6J mouse assessed as body shaking at 150 mg/kg, po after 1 to 4 hrs; type: organism-based; parameters: dose 150 mg/kg, route oral; settings: in vivo; summary of the method: as §5
Mus musculus [20] = assay: Toxicity in C57BL/6J mouse assessed as anxiety at 150 mg/kg, po after 1 to 4 hrs; type: organism-based; parameters: dose 150 mg/kg, route oral; settings: in vivo; summary of the method: as §5
MDA-MB-231 [21] = assay: Antiproliferative activity against human MDA-MB-231 cells assessed as decrease in Ki-67 level; type: functional, cell-based
Summary of the method: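 MDA-MB-231 triple-negative breast cancer cells (PAD1-overexpressing) treated at 100, 200 and 400 μM. Ki-67 levels assessed 96 h after administration. Tunicamycin served as the positive control for cell cycle arrest.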

## N=C(CF)NCCC[C@@H](NC(=O)c1ccccc1C(=O)O)C(N)=O
MDA-MB-231 [1]
  Activity: inactive
Mus musculus [2]
  Activity: Non-toxic
MDA-MB-231 [3]
  Activity: inactive
MDA-MB-231 [4]
  Activity: inactive
Mus musculus [5]
  MTD: > 150 mg/kg
MDA-MB-231 [6]
  Activity: inactive

## N=C(CCl)NCCC[C@@H](NC(=O)c1ccccc1)C(N)=O
Mus musculus [2]
  Activity: Non-toxic
MDA-MB-231 [3]
  Activity: Active
MDA-MB-231 [7]
  Activity: Active
Mus musculus [5]
  MTD: > 150 mg/kg
[8]
  concentration at 2 h: 21 nM
Liver
  t1/2: 33 min
[9]
  concentration at 4 h: 10 nM
MDA-MB-231 [6]
  Activity: inactive
MDA-MB-231 [10]
  Activity: Dose-dependent effect
[11]
  concentration at 4 h: 10 nM

## N=C(CCl)NCCC[C@H](NC(=O)c1ccccc1)C(N)=O
Mus musculus [12]
  Drug metabolism: Active
Mus musculus [13]
  Activity: Toxic
MDA-MB-231 [3]
  Activity: Active
Mus musculus [14]
  Activity: Toxic
MDA-MB-231 [7]
  Activity: Active
Mus musculus [15]
  Activity: Toxic
Mus musculus [16]
  Drug metabolism: Active
Mus musculus [17]
  Activity: Toxic
Mus musculus [5]
  MTD: 75 mg/kg
Mus musculus [18]
  Activity: Toxic
Mus musculus [19]
  Activity: Toxic
Liver
  t1/2: 37 min
MDA-MB-231 [6]
  Activity: inactive
MDA-MB-231 [10]
  Activity: Dose-dependent effect
Mus musculus [20]
  Activity: Toxic

## CC(=O)N[C@H]1[C@@H](O[C@@H]2O[C@H](CC(O)[C@H]3O[C@@H](n4ccc(=O)[nH]c4=O)[C@H](O)[C@@H]3O)[C@H](O)[C@H](O)[C@H]2NC(=O)/C=C/CC(C)C)O[C@H](CO)[C@@H](N)[C@@H]1O (some centres not stated)
MDA-MB-231 [21]
  Activity: Active
